According to ChEMBL document CHEMBL4813972, “A grafted peptidomimetic for EGFR heterodimerization inhibition: Implications in NSCLC models” (Eur J Med Chem, 2021):
Active and inactive are the calls of the source. No cut-off for these calls is given here. Starred links: 1 amine or outer side, 2 acyl side, 3 side chain; linkers in the order of their positions; H or OH if unused. Positions of bridges follow the written chain, without caps; N, C: chain ends. Non-standard residues stand in square brackets, D forms with d. Residues, ends and D or L forms follow the SMILES beside them. X1 = N=C(N)NCCC[C@H](N[*:2])C(=O)NC(=O)[C@H](CC(=O)O)NC(=O)[*:1]; βAla(3R-(1-naphthyl)) = O=C(C[C@@H](N[*:1])c1cccc2ccccc12)[*:2]; βAla(3S-(1-naphthyl)) = O=C(C[C@H](N[*:1])c1cccc2ccccc12)[*:2]

Tests used:
BT-474 = test: Antiproliferative activity against human BT-474 cells overexpressing HER2 assessed as cell growth inhibition incubated for 72 hrs by cell titer glo assay; assay type: functional, cell-based; conditions: BT-474, 72 h
MCF7 = test: Antiproliferative activity against human MCF7 cells with silenced HER2 assessed as cell growth inhibition incubated for 72 hrs by cell titer glo assay; assay type: functional, cell-based; conditions: MCF7, 72 h
Outline: (§1)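 Cells seeded at 1×10^4 per well, left overnight at 37 °C/5% CO2, then exposed to a concentration series of peptide (up to 200, down to 0.01 μM) for 72 h. 1% SDS and 1% DMSO served as controls. Cells were PBS-washed, CellTiter-Glo added and luminescence read. IC50 taken from three independent experiments per cell line.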

Calu-3 [1] = test: Antitumor activity in human Calu-3 cells xenografted in Foxn1nu/Foxn1+ mouse assessed as reduction in tumor growth at 6 mg/kg, IT(Intratumoral) administered thrice a week for 21 days in presence of trastu-zumab and measured on day 21 relative to control; assay type: functional, organism-based; conditions: time 21.0 day
Calu-3 [2] = test: Antitumor activity in human Calu-3 cells xenografted in Foxn1nu/Foxn1+ mouse assessed as reduction in tumor growth at 8 mg/kg, IT(Intratumoral) administered thrice a week for 21 days and measured on day 21 relative to control; conditions: time 21.0 day
[3] = Toxicity in BALB/c mouse assessed as increase in Ki-67 expression at 5 ug/ml, iv administered on day 0 and 10 and spleenocytes collected on day 13 and incubated for 48 hrs by flow cytometry analysis; assay type: organism-based; conditions: in vivo, 360 h, dose 5 µg/ml, time 15 day
Outline: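 Splenocytes from PBS- or peptide-primed BALB/c mice (6 mg/kg i.v. days 0 and 10; harvested day 13) cultured 48 h with concanavalin A 5 μg/mL. Ki67 in CD3+ cells measured by flow cytometry after viability, surface and intracellular staining.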

MCF-10A = test: Cytotoxicity against human MCF-10A cells assessed as cell growth inhibition incubated for 72 hrs by cell titer glo assay; assay type: cell-based; outline: as §1
A549 = test: Antiproliferative activity against human A549 cells overexpressing HER2 assessed as cell growth inhibition incubated for 72 hrs by cell titer glo assay; assay type: functional, cell-based; conditions: A549, 72 h; outline: as §1
Calu-3 [4] = test: Antiproliferative activity against human Calu-3 cells overexpressing HER2 assessed as cell growth inhibition incubated for 72 hrs by cell titer glo assay; assay type: functional, cell-based; conditions: Calu-3, 72 h

SMILES	IC50 (BT-474) [µM]	IC50 (MCF7) [µM]	other results
Cc1ccc(OCC(O)C(C)NC(C)C)c2c1CCC2 (stereo unspecified)	–	–	Activity (Calu-3 [1]): Active; Activity (Calu-3 [2]): Active
Cc1cn(C2C[C@H](N=[N+]=[N-])[C@@H](CO)O2)c(=O)[nH]c1=O (stereo partly specified)	–	–	Activity [3]: Toxic
N=C(N)NCCC[C@@H]1NC(=O)[C@H]2CCCN2C(=O)[C@@H]2CCCN2C(=O)[C@H](CCCNC(=N)N)NC(=O)C[C@H](c2cccc3ccccc23)NC(=O)[C@H](Cc2ccccc2)NC(=O)[C@H](CC(=O)O)NC(=O)[C@H](CC(=O)O)NC(=O)[C@H](Cc2ccccc2)NC(=O)C[C@H](c2cccc3ccccc23)NC1=O (cyclo(DDF[βAla(3R-(1-naphthyl))]RP[dP]R[βAla(3R-(1-naphthyl))]F))	–	> 50	IC50 (MCF-10A): 40 µM
CC[C@H](C)[C@@H]1NC(=O)[C@@H]2CSSC[C@H](NC(=O)[C@H](CCCNC(=N)N)NC(=O)CNC(=O)[C@H](CC(=O)O)NC(=O)[C@@H]3CCCN3C(=O)N[C@@H](Cc3ccccc3)C(=O)N2)C(=O)N[C@@H]([C@H](C)O)C(=O)N[C@@H](CCCCN)C(=O)N([C@@H](CO)C(=O)O)C(=O)[C@H]([C@@H](C)CC)NC(=O)[C@@H]2CCCN2C(=O)[C@@H]2CCCN2C1=O	–	–	IC50 (A549): > 100 µM; IC50 (Calu-3 [4]): > 100 µM
NCCCC[C@H](N)C(=O)N[C@@H](CC(=O)N[C@@H](Cc1ccccc1)C(=O)O)c1ccc(-c2ccccc2)cc1	> 100	> 100	IC50 (A549): > 100 µM; IC50 (Calu-3 [4]): > 100 µM

Continued, in another order:

IC50 (BT-474) [µM]	IC50 (MCF7) [µM]	SMILES	other results
5.23	> 50	N=C(N)NCCC[C@@H]1NC(=O)[C@H]2CCCN2C(=O)[C@@H]2CCCN2C(=O)[C@H](CCCNC(=N)N)NC(=O)C[C@H](c2cccc3ccccc23)NC(=O)N[C@H]2CSSC[C@H](NC(=O)C[C@H](c3cccc4ccccc34)NC1=O)C(=O)N[C@@H](Cc1ccccc1)C(=O)NC(=O)[C@H](Cc1ccccc1)NC2=O	–
4.16	> 50	CC[C@H](C)[C@@H]1NC(=O)[C@H](CO)NC(=O)[C@H](CC(=O)O)NC(=O)[C@H](Cc2ccccc2)NC(=O)[C@@H]2CSSC[C@H](NC(=O)[C@H](Cc3ccccc3)NC(=O)[C@H](CC(=O)O)NC1=O)C(=O)N[C@H](c1cccc3ccccc13)CC(=O)N[C@@H](CCCNC(=N)N)C(=O)NC(=O)[C@H](CC(=O)O)NC(=O)N[C@@H](CCCNC(=N)N)C(=O)N[C@H](c1cccc3ccccc13)CC(=O)N2 (R[βAla(3S-(1-naphthyl))]CFDSIDFC[βAla(3S-(1-naphthyl))]; disulfide 3-10; linker N-C via X1)	–
7.22	> 30	CC[C@H](C)[C@@H]1NC(=O)[C@@H]2CCCN2C(=O)[C@@H]2CCCN2C(=O)NC(=O)[C@H](CC(=O)O)NC(=O)[C@H](Cc2ccccc2)NC(=O)[C@@H]2CSSC[C@H](NC(=O)N[C@H](c3cccc4ccccc34)CC(=O)N[C@@H](CCCNC(=N)N)C(=O)N3CCC[C@H]3C(=O)NCC(=O)N[C@@H](CCCNC(=N)N)C(=O)N[C@H](c3cccc4ccccc34)CC(=O)N2)C(=O)N[C@@H](Cc2ccccc2)C(=O)NC(=O)[C@H](CC(=O)O)NC(=O)[C@H](CO)NC1=O	–
2.94	> 50	CC[C@H](C)[C@H]1C(=O)NC(=O)[C@H](CCCNC(=N)N)NC(=O)C[C@H](c2cccc3ccccc23)NC(=O)N[C@H]2CSSC[C@H](NC(=O)C[C@H](c3cccc4ccccc34)NC(=O)[C@H](CCCNC(=N)N)NC(=O)[C@@H]3CCCN3C(=O)[C@@H]3CCCN13)C(=O)N[C@@H](Cc1ccccc1)C(=O)N1CCC[C@H]1C(=O)N[C@@H](CC(=O)O)C(=O)NC(=O)[C@H](CC(=O)O)NC(=O)[C@H](Cc1ccccc1)NC2=O	–
3.65	> 50	N=C(N)NCCC[C@@H]1NC(=O)[C@H]2CCCN2C(=O)[C@@H]2CCCN2C(=O)[C@H](CCCNC(=N)N)NC(=O)C[C@H](c2cccc3ccccc23)NC(=O)N[C@H]2CSSC[C@H](NC(=O)C[C@H](c3cccc4ccccc34)NC1=O)C(=O)N[C@@H](Cc1ccccc1)C(=O)N[C@@H](CC(=O)O)C(=O)NC(=O)[C@H](CC(=O)O)NC(=O)[C@H](Cc1ccccc1)NC2=O	–
